Data reported in ChEMBL document CHEMBL1150393, “Evaluation of radiolabeled (hetero)aromatic analogues of N-(2-diethylaminoethyl)-4-iodobenzamide for imaging and targeted radionuclide therapy of melanoma” (J Med Chem, 2008).

What was measured:
Type in all cases: ADME, organism-based
Details in all cases: in vivo
[1] = Biodistribution in glandula seminalis of C57BL/6 mouse bearing mouse B16-F0 cells at 0.74 to 0.92 MBq, iv after 3 hrs
In short: (§1)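 Male C57BL6 mice with s.c. left-flank B16-F0 melanoma (5 × 10⁵ cells in PBS). Two mice per time point frozen in liquid nitrogen after CO₂ sacrifice. Eight 40 µm whole-body cryosections per mouse read by multiwire proportional counter. cpm/mm² converted to kBq/g and expressed as %ID/g.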

[2] = Biodistribution in glandula seminalis of C57BL/6 mouse bearing mouse B16-F0 cells at 0.74 to 0.92 MBq, iv after 6 hrs; in short: as §1
[3] = Biodistribution in glandula seminalis of C57BL/6 mouse bearing mouse B16-F0 cells at 0.74 to 0.92 MBq, iv after 1 hr; in short: as §1
[4] = Biodistribution in gall bladder of C57BL/6 mouse bearing mouse B16-F0 cells at 0.74 to 0.92 MBq, iv after 1 hr; in short: as §1
[5] = Ratio of drug level in tumor to brain of C57BL/6 mouse bearing mouse B16-F0 cells at 0.74 to 0.92 MBq, iv after 24 hrs
In short: (§2)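 Tumour and organ radioactive concentrations came from whole-body cryosection counting (40 µm slices, eight per mouse, two mice per time) after tail-vein injection of the [¹²⁵I]-labelled compound (0.1 µmol) into male C57BL6 mice bearing s.c. B16-F0 melanoma. Each value is the ratio of the tumour concentration to the organ concentration.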

[6] = system: Brain; assay: Biodistribution in brain of C57BL/6 mouse bearing mouse B16-F0 cells at 0.74 to 0.92 MBq, iv after 24 hrs; in short: as §1
[7] = Ratio of drug level in tumor to brain of C57BL/6 mouse bearing mouse B16-F0 cells at 0.74 to 0.92 MBq, iv after 72 hrs; in short: as §2
[8] = Biodistribution in intestinal content of C57BL/6 mouse bearing mouse B16-F0 cells at 0.74 to 0.92 MBq, iv after 72 hrs; in short: as §1
[9] = system: Brain; assay: Biodistribution in brain of C57BL/6 mouse bearing mouse B16-F0 cells at 0.74 to 0.92 MBq, iv after 72 hrs; in short: as §1
[10] = Ratio of drug level in tumor to liver of C57BL/6 mouse bearing mouse B16-F0 cells at 0.74 to 0.92 MBq, iv after 72 hrs; in short: as §2
[11] = system: Liver; assay: Biodistribution in liver of C57BL/6 mouse bearing mouse B16-F0 cells at 0.74 to 0.92 MBq, iv after 72 hrs; in short: as §1
[12] = system: Pancreas; assay: Biodistribution in pancreas of C57BL/6 mouse bearing mouse B16-F0 cells at 0.74 to 0.92 MBq, iv after 24 hrs; in short: as §1
[13] = system: Muscle tissue; assay: Biodistribution in muscle of C57BL/6 mouse bearing mouse B16-F0 cells at 0.74 to 0.92 MBq, iv after 24 hrs; in short: as §1
[14] = system: Kidney; assay: Biodistribution in kidney of C57BL/6 mouse bearing mouse B16-F0 cells at 0.74 to 0.92 MBq, iv after 72 hrs; in short: as §1
[15] = system: Bone marrow; assay: Biodistribution in bone marrow of C57BL/6 mouse bearing mouse B16-F0 cells at 0.74 to 0.92 MBq, iv after 1 hr; in short: as §1

**Q.** For `CCN(CC)CCNC(=O)c1ccc([125I])nc1.Cl.Cl`, which Drug uptake [1] is on record?
**A.** 3.78 % ID/g

**Q.** What about the Drug uptake [2] of the same compound?
**A.** 3.55 % ID/g

**Q.** What about the Drug uptake [3] of the same compound?
**A.** 6.79 % ID/g

**Q.** And the Drug uptake [4]?
**A.** 8.68 % ID/g

**Q.** Which Ratio [5] does the source give for `CCN(CC)CCNC(=O)c1c[nH]c2ccc([125I])cc2c1=O.Cl.Cl` here?
**A.** 68.5

**Q.** And the Drug uptake [6]?
**A.** 0.04 % ID/g

**Q.** And the Ratio [7]?
**A.** 23.5

**Q.** What about the Drug uptake [8] of the same compound?
**A.** 0.7 % ID/g

**Q.** What about the Drug uptake [9] of the same compound?
**A.** 0.1 % ID/g

**Q.** Which Ratio [10] does the source give for `CCN(CC)CCNC(=O)c1cc2cc([125I])ccc2[nH]1.Cl` here?
**A.** 1.38

**Q.** And the Drug uptake [11]?
**A.** 0.61 % ID/g

**Q.** What about the Drug uptake [12] of the same compound?
**A.** 0.09 % ID/g

**Q.** And the Drug uptake [13]?
**A.** 0.19 % ID/g

**Q.** And the Drug uptake [14]?
**A.** 0.71 % ID/g

**Q.** For `CCN(CC)CCNC(=O)c1cnc2cc([125I])ccc2n1.Cl.Cl`, which Drug uptake [15] is on record?
**A.** 4.58 % ID/g

**Q.** Which Ratio [10] does the source give for `CCN(CC)CCNC(=O)c1ccc2cc([125I])ccc2n1.Cl.Cl` here?
**A.** 7.26

**Q.** What about the Drug uptake [11] of the same compound?
**A.** 1.23 % ID/g
